Data set [1] is described as follows: Metabolic stability in human liver microsomes assessed as parent compound metabolism after 30 mins by LC-MS analysis. As to conditions: read-out: Drug metabolism. In kind it is ADME, Microsome. The essentials:
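Test compound at 10 μM with pooled mixed-gender human liver microsomes (1 mg/mL protein), NADPH 1 mM, UDPGA 2.5 mM and MgCl2 3 mM in 10 mM PBS at 37 °C for 0 and 30 min. Controls omit NADPH/UDPGA. Compound remaining measured by LC–MS; reported as percent of parent metabolized at 30 min.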

The target of the next data set is T1, Aurora kinase A (Homo sapiens, UniProt O14965).
T1 sequence (O14965 whole entry): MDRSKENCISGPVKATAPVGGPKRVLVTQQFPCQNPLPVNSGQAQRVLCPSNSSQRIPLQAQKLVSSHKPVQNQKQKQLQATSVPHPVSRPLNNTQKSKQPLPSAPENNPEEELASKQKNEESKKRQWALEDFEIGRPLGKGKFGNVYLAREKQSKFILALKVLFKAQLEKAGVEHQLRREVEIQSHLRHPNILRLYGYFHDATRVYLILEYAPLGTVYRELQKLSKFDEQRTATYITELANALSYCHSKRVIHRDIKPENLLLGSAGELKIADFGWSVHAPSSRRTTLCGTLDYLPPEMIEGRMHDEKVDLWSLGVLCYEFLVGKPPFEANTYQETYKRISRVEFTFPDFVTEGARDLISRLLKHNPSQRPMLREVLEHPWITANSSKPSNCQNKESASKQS
Kind of data set: Inhibition of GST-tagged human Aurora A kinase expressed in baculovirus system.

Data set [2] can be described thus: Metabolic stability in mouse liver microsomes assessed as parent compound metabolism after 30 mins by LC-MS analysis. The following applies: read-out: Drug metabolism. In kind it is ADME, Microsome. The essentials: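 Male CD1 mouse liver microsomes (1 mg/mL protein) incubated with 10 μM compound plus NADPH 1 mM, UDPGA 2.5 mM and MgCl2 3 mM in 10 mM PBS at 37 °C for 0 and 30 min. NADPH/UDPGA-free controls included. LC–MS quantitation of remaining compound; reported as percent parent metabolized after 30 min.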
Background: Liver microsomes are a subcellular fraction often used to study metabolism.

A further data set deals with SW-620. Kind of data set: cells. The following applies: Homo sapiens, SW-620, 72 h.
For data set [3], the target named is Voltage-gated inwardly rectifying potassium channel KCNH2 (Homo sapiens, UniProt Q12809). Kind of data set: Inhibition of human ERG by cell-based electrophysiology assay.
Data set [4] concerns the target T2, Receptor-type tyrosine-protein kinase FLT3 (Homo sapiens, UniProt P36888).
T2 sequence (P36888 whole entry): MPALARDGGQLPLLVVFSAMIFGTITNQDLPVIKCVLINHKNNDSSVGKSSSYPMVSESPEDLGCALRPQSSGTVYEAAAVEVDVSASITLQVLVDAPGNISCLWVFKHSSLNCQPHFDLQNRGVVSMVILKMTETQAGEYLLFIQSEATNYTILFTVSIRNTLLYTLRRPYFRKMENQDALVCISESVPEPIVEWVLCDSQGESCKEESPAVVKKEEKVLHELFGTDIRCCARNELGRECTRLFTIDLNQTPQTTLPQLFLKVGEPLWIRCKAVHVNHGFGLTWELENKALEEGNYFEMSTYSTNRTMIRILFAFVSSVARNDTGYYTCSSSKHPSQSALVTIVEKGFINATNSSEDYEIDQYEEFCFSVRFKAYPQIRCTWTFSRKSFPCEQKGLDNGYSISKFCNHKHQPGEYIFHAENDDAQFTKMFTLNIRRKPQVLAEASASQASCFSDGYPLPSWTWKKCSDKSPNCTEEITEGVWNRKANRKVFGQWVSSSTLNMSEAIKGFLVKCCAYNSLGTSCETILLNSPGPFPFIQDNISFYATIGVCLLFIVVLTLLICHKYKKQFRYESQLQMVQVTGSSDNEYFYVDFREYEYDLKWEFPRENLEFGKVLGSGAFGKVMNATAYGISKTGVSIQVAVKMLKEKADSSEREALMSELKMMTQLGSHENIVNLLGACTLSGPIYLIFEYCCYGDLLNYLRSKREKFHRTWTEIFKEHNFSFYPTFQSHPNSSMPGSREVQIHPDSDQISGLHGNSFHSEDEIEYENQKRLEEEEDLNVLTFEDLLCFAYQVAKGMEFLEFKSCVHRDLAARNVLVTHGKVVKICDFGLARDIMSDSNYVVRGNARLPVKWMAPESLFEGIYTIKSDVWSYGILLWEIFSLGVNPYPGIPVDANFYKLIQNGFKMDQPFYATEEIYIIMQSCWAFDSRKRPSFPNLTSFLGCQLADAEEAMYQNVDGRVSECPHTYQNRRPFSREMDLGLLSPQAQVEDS

Data set [5] in a line: Binding affinity to FLT3 ITD mutant.
Another data set addresses hERG (KCNH2) (Homo sapiens, UniProt Q12809). Kind of data set: Inhibition of human ERG at 10 uM by cell-based electrophysiology assay.

Structures are written as SMILES.

Sequence of Voltage-gated inwardly rectifying potassium channel KCNH2 (Q12809 whole entry): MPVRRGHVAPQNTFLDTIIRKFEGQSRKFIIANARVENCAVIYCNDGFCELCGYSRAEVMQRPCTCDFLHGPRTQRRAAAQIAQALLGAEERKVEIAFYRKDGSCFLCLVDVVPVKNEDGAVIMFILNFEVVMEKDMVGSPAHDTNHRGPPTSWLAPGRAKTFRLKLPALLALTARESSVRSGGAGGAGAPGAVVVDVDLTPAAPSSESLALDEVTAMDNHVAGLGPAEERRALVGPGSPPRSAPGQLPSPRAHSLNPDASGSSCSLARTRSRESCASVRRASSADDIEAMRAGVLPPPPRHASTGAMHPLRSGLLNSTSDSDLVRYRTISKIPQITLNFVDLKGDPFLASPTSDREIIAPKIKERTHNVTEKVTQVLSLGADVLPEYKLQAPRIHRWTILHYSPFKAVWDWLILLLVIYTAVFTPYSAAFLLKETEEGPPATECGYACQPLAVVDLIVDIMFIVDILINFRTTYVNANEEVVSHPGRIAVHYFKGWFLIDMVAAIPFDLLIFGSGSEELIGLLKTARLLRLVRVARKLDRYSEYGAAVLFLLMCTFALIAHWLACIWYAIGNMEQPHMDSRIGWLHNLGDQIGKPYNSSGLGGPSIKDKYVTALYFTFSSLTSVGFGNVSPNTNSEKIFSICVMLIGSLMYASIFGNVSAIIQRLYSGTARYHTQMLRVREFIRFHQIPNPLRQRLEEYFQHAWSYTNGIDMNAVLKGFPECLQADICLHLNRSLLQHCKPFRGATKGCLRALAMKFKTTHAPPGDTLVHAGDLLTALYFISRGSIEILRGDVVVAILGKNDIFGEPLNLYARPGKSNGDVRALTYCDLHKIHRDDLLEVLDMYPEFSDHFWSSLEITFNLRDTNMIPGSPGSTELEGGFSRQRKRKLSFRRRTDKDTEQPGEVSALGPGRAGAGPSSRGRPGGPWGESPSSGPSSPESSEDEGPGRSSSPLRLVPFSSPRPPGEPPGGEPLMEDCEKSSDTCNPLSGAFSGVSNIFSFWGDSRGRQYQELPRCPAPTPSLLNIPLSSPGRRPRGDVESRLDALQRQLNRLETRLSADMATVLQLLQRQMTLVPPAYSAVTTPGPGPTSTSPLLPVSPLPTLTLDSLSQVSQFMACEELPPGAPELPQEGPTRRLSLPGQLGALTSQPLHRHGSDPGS
Sequence of hERG (KCNH2) (Q12809 whole entry): as above

On to `Cc1cc(CN2CCN(c3c(Cl)cnc4[nH]c(-c5cn(C)nc5C)nc34)CC2)no1`, for which the metabolised at 0.5 h in data set [1] came out at 38%; in data set [2], 48%. For the same compound, the IC50 against Aurora kinase A came out at 13 nM; in data set [3], 6300 nM. For the same compound, in the data set with SW-620, the 50% growth inhibitory concentration (GI50) is 597 nM. For the same compound, the Kd turned out to be 2.4 nM in data set [4] and 10 nM in data set [5].
As to `Cc1cc(CN2CCN(c3c(Cl)cnc4[nH]c(-c5cccc(N6CCN(C)CC6)c5)nc34)CC2)no1`, the values for the metabolised at 0.5 h in data set [1] and in data set [2] were 24% and 40%, respectively. The IC50 against Aurora kinase A is 26 nM; in data set [3] it was 9500 nM. In addition, the GI50 in the data set on SW-620 was 667 nM. Further, the Kd in data set [4] turned out to be 5.4 nM; in data set [5], 26 nM.
Consider `Cc1nn(C)cc1-c1nc2c(N3CCN(Cc4cncnc4)CC3)c(Cl)cnc2[nH]1`, for which the results for the metabolised at 0.5 h in data set [1] and in data set [2] were 50% and 78%, respectively. Besides, at 10 µM the inhibition against hERG (KCNH2) was 32%. The half-inhibitory concentration (IC50) at Aurora kinase A amounted to 22 nM. The GI50 in the data set on SW-620 is 950 nM. Further, the Kd in data set [4] came to 5.9 nM; in data set [5], 15 nM.

One may read the IC50 as the midpoint of a concentration-inhibition curve. Higher therefore signals weaker potency in that assay. Usually GI50 stands for the concentration at which growth is held to half of that of the control. A higher GI50 goes with lower sensitivity of the cells. One may read the Kd as a measure of binding affinity in units of concentration. A higher Kd goes with lower affinity. For orientation: inhibition means the percentage by which the read-out fell short of the control. A lower inhibition goes with little suppression.

Values taken from ChEMBL document CHEMBL2203264, “Optimization of imidazo[4,5-b]pyridine-based kinase inhibitors: identification of a dual FLT3/Aurora kinase inhibitor as an orally bioavailable preclinical development candidate for the treatment of acute myeloid leukemia” (J Med Chem, 2012).
